32 molecules from ChEMBL document CHEMBL4616602, “Design and biological evaluation of tetrahydropyridine derivatives as novel human GPR119 agonists” (Bioorg Med Chem Lett, 2020) can be followed below.

Data set [1] concerns Mus musculus. Briefly: Hypoglycemic activity in C57BL/6 mouse assessed as reduction in blood glucose AUC at 100 mg/kg, po measured after 2 hrs by glucose challenge by OGTT relative to control. Format: functional. More on the design: scale not given: the % may be the effect or the level left. A digest of the protocol:
(§1)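 Normal male C57BL/6J mice received vehicle or compound at 20, 50 or 100 mg/kg, then a glucose challenge of 2 g/kg (10 ml/kg). Blood glucose was followed over 0–120 min and AUC0–120 min calculated. Mean ± SD, n=6, versus vehicle group.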

Data set [2] deals with T1, Glucose-dependent insulinotropic receptor (Homo sapiens, UniProt Q8TDV5).
T1 sequence (Q8TDV5 whole entry): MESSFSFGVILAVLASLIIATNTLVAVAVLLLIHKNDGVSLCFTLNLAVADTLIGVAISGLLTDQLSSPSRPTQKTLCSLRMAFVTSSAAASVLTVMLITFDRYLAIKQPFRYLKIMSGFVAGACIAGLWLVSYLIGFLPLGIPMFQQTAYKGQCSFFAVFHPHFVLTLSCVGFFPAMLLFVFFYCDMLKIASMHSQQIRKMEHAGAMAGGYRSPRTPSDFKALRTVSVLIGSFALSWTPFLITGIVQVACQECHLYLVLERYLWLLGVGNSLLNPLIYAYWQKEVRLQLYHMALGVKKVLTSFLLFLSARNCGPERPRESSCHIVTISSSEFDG
Briefly: Agonist activity at GPR119 (unknown origin) assessed as increase in cAMP level by cAMP HTRF assay. Format: functional. A digest of the protocol: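 Cell-based GPR119 agonist assay with a top test concentration of 10 μM. EC50 values are reported as means.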

The target of data set [3] is T2, Glucose-dependent insulinotropic receptor (Homo sapiens) (UniProt Q8TDV5).
T2 sequence (whole entry): T1 sequence (Q8TDV5 whole entry)
Briefly: Agonist activity at GPR119 (unknown origin) assessed as increase in cAMP level at 10 uM by cAMP HTRF assay relative to oleoylethanolamide. Format: functional. A digest of the protocol:
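Cell-based GPR119 agonism at a single 10 μM concentration. Response is expressed as percent of the maximal efficacy of the reference agonist oleoylethanolamide (OEA). Values are means.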
A general note: cAMP levels reflect the balance of adenylyl cyclase and phosphodiesterase activity.

Data set [4] concerns Mus musculus. Briefly: Hypoglycemic activity in C57BL/6 mouse assessed as reduction in blood glucose AUC at 20 and 50 mg/kg, po measured immediately by glucose challenge by OGTT relative to control. Format: functional. More on the design: scale not given: the % may be the effect or the level left. The essentials: as §1
Data set [5] has as its system Mus musculus. Briefly: Hypoglycemic activity in C57BL/6 mouse assessed as reduction in blood glucose AUC at 20 and 50 mg/kg, po measured after 2 hrs by glucose challenge by OGTT relative to control. More on the design: scale not given: the % may be the effect or the level left. Type of data set: functional. A digest of the protocol: as §1
Data set [6] can be described thus: Solubility of compound. Type of data set: physicochemical. The essentials: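 Aqueous solubility (logS and mg/ml) was calculated in silico, not measured experimentally.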
Data set [7] relates to Mus musculus. Briefly: Antidiabetic activity in C57BL/6 mouse […] model assessed as reduction in body weight gain at 20 mg/kg, po administered for 4 weeks and measured on day 28. Format: functional, organism-based. The essentials:
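Diet-induced obese mice were given 20 mg/kg for 4 weeks, with body weight recorded through day 28. Mean ± SD, n=6, versus vehicle group.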

The subject of data set [8] is Mus musculus. Briefly: Hypoglycemic activity in C57BL/6 mouse […] model assessed as reduction in blood glucose AUC at 20 mg/kg, po administered for 28 days and measured after 2 hrs on day 28 by glucose challenge by OGTT relative to control. Format: functional. More on the design: scale not given: the % may be the effect or the level left. The essentials:
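Diet-induced obese mice were dosed with 20 mg/kg repeatedly for 28 days. On day 28 an OGTT (2 g/kg glucose) was run with blood glucose tracked over 0–120 min and AUC0–120 min derived. Fasting glucose was also taken at day 28. Mean ± SD, n=6, versus vehicle.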

Data set [9] can be described thus: Toxicity in C57BL/6 mouse […] model assessed as reduction in food intake at 20 mg/kg, po observed for 4 weeks. Format: organism-based. Particulars: in vivo, 672 h. The essentials: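 Diet-induced obese mice were treated at 20 mg/kg for 4 weeks, and average food intake was recorded over the treatment period. Mean ± SD, n=6, compared with vehicle.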

In general, EC50 refers to the midpoint of the concentration-response curve. By Emax is commonly meant the maximal effect, on the per cent scale that the assay sets. As usually defined, the solubility is how much of the substance goes into solution per volume.

The structures appear in SMILES notation. In brackets after ≈: the same amount, converted by molar mass. Activity calls are given as the source filed them. The calls are words filed in the database; no cut-off is given here.

With `CCc1cnc(N2CC=C(c3nc(COc4ccc(-n5cnnn5)cc4Cl)cs3)CC2)nc1`, the Activity in data set [1] is given as 12.11%. Moreover, the EC50 in data set [2] was determined as 10.2 nM. In data set [3], the Emax stood at 109%.

`CC(C)(C)OC(=O)N1CC=C(c2nc(COc3ccc(S(C)(=O)=O)cc3)cs2)CC1`: in data set [2], the EC50 came out at 678 nM. Further, in data set [3], the Emax was determined as 78%.

`CCc1ccc(N2CC=C(c3nc(COc4ccc(-n5cnnn5)cc4F)cs3)CC2)nc1`: the Emax in data set [3] was found to be 89.6%.

`CCc1cnc(N2CC=C(c3nc(COc4ccc(S(C)(=O)=O)cc4)cs3)CC2)nc1`: in [2], the EC50 came to 70.5 nM. For the same molecule, the Emax in [3] stood at 105%.

Take `COc1ccc(NCc2csc(C3=CCN(C(=O)OC(C)(C)C)CC3)n2)cc1OC`: the Emax in data set [3] was -6.25%.

As to `CC(C)(C)OC(=O)N1CC=C(c2nc(COc3ccc(-n4cnnn4)cc3Cl)cs2)CC1`, the EC50 in data set [2] amounted to 107 nM. Besides, in data set [3], the Emax is 94.4%.

On to `COC(=O)c1sccc1NCc1csc(C2=CCN(C(=O)OC(C)(C)C)CC2)n1`, for which the Emax in data set [3] is 13%.

Turning to `CC(C)(C)OC(=O)N1CC=C(c2nc(COc3ccc(-n4cnnn4)cc3)cs2)CC1`, the EC50 in [2] was 113 nM. In data set [3], the Emax turned out to be 95.4%.

Regarding `CCc1cnc(N2CC=C(c3nc(COc4ccc(-n5cnnn5)cc4F)cs3)CC2)nc1`, the values for the Activity in data set [1], in data set [4] and in [5] were 26.81%, 1.2% and 14.16%, respectively. Besides, the EC50 in data set [2] came out at 8.8 nM. Besides, the Emax in data set [3] came to 115%.

As to `CCCC(=O)c1ccc(OCc2csc(C3=CCN(C(=O)OC(C)(C)C)CC3)n2)cc1`, in data set [3], the Emax stood at 62.5%.

Turning to `CCc1cnc(N2CC=C(c3nc(COc4ccc(-n5cnnn5)cc4)cs3)CC2)nc1`, the Activity in data set [1] is 35.05%; in data set [4] it was 20.11%; in data set [5], 26.77%; in [8], 34.8%; in data set [9] it was “Non-Toxic”. In addition, the EC50 in data set [2] is 4.9 nM. The same molecule had a solubility in [6] of 56 µg/mL (≈ 125 µM). The outcome in [7] was Active. In data set [3], the Emax came out at 110%.

`CCc1cnc(N2CCC(c3nc(COc4ccc(-n5cnnn5)cc4)cs3)CC2)nc1` [MBX-2982]: the Activity is recorded as 29.22% in data set [1]; 18.47% in data set [4]; 26.72% in data set [5]; 23.61% in [8]; “Non-Toxic” in data set [9]. In data set [2], the EC50 was 3.9 nM. The molecule further showed a solubility in data set [6] of 37 µg/mL (≈ 82.5 µM). The outcome in [7] was Active. For the same molecule, the Emax in data set [3] stood at 113%.

On to `CC(C)(C)OC(=O)N1CC=C(c2nc(CNc3ccc(Cl)c(I)c3)cs2)CC1`, for which, in [3], the Emax amounted to 5.25%.

Regarding `CCc1ccc(N2CC=C(c3nc(COc4ccc(-n5cnnn5)cc4)cs3)CC2)nc1`, in data set [3], the Emax is 78.5%.

On to `CCc1ccc(N2CC=C(c3nc(COc4ccc(-n5cnnn5)cc4Cl)cs3)CC2)nc1`, for which the Emax in data set [3] stood at 72.7%.

For `CC(C)(C)OC(=O)N1CC=C(c2nc(COc3ccc(OC(F)(F)F)cc3)cs2)CC1`, in data set [3], the Emax was determined as 7.04%.

As to `CC(C)(C)OC(=O)N1CC=C(c2nc(COc3ccc(C(C)(C)C)cc3C(C)(C)C)cs2)CC1`, the Emax in [3] turned out to be 1.7%.

Turning to `CC(C)(C)OC(=O)N1CC=C(c2nc(CNc3ccc(S(C)(=O)=O)cc3)cs2)CC1`, in data set [3], the Emax came to 26%.

As for `CCCCCCCC/C=C\CCCCCCCC(=O)NCCO` [OLEOYLETHANOLAMIDE], the EC50 in data set [2] turned out to be 930 nM.

With `COc1ccc(-n2cnnn2)cc1OCc1csc(C2=CCN(C(=O)OC(C)(C)C)CC2)n1`, the Emax in data set [3] worked out at 8.4%.

Turning to `CC(C)(C)OC(=O)N1CC=C(c2nc(COc3ccc(-n4cnnn4)cc3F)cs2)CC1`, in data set [2], the EC50 came out at 108 nM. Besides, in [3], the Emax turned out to be 105%.

Take `COc1ccc(NCc2csc(C3=CCN(C(=O)OC(C)(C)C)CC3)n2)c(OC)c1`: the Emax in data set [3] was -7.44%.

Regarding `CC(C)(C)OC(=O)N1CC=C(c2nc(CNc3cc(C(F)(F)F)cc(C(F)(F)F)c3)cs2)CC1`, the Emax in [3] is -2.16%.

For the molecule `COc1ccc(OCc2csc(C3=CCN(C(=O)OC(C)(C)C)CC3)n2)cc1OC`, the Emax in data set [3] came out at 10.7%.

In the case of `CC(C)(C)OC(=O)N1CC=C(c2nc(COc3cccc(-n4cnnn4)c3)cs2)CC1`, the Emax in data set [3] is -2.17%.

Turning to `CCc1ccc(N2CC=C(c3nc(COc4ccc(S(C)(=O)=O)cc4)cs3)CC2)nc1`, the Emax in [3] came to 71.5%.

As for `CC(C)(C)OC(=O)N1CC=C(c2nc(COc3ccc4c(c3)OCO4)cs2)CC1`, in data set [3], the Emax is 11.5%.

In the case of `CC(C)(C)OC(=O)N1CC=C(c2nc(CNc3ccc(-n4cnnn4)cc3)cs2)CC1`, the Emax in data set [3] was 35.5%.

Regarding `CC(C)(C)OC(=O)N1CC=C(c2nc(COc3ccc(Cl)cc3)cs2)CC1`, in [3], the Emax was -7.34%.

As for `COc1ccc(C(C)=O)cc1OCc1csc(C2=CCN(C(=O)OC(C)(C)C)CC2)n1`, in data set [3], the Emax was -5.65%.

Take `COc1ccc(Br)cc1OCc1csc(C2=CCN(C(=O)OC(C)(C)C)CC2)n1`: the Emax in [3] is -14.2%.

Regarding `CC(C)(C)OC(=O)N1CC=C(c2nc(COc3ccc(C4CCCCC4)cc3)cs2)CC1`, the Emax in data set [3] is 19.7%.
